The source of these data is PubChem BioAssay.

Activity calls are given as the source filed them.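 How the source made its calls, unless noted: active means visually confirmed hit in the image check and inhibition above 20%; inconclusive means visually confirmed hit but inhibition not above 20%; inactive means no visual hit in the image check.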

Assay [1] can be described thus: inhibitors of TNFa-induced NFkB p65 translocation, primary screen, imaging, HUVEC, MLSMR starter and 10KST1 sets (AID 438;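 active means inhibition above 20% together with a positive visual image hit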;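 further: compound added about 3h40 before a 20 min TNFalpha stimulation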;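 on inhibition: signal is the nuclear over cytoplasmic p65 intensity ratio per well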). The following applies: HUVEC TNFa-induced p65 nuclear translocation; cell count: measured here: nuclei count (cytotoxicity indicator), at 2.08 µM; inhibition: at 2 µM, stronger effect = higher value, 0% TNFa-plus-vehicle, 100% no-TNFa wells.
Assay [2] is described as follows: inhibitors of mutant huntingtin aggregation, primary screen, imaging, exon1htt(103Q)mCFP cells, high-content imaging (AID 483;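 active means visual image review flags a hit and inhibition of aggregation exceeds 20%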;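 further: compound exposure lasted 3 days before fixation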;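 on nuclei count: percent of the per-plate median nuclei count of sample wells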). The following applies: exon1htt(103Q)mCFP cell line, aggregate imaging, at 2 µM; inhibition of aggregation: stronger effect = higher value; nuclei count: measured here: cell count, toxicity.
Assay [3] can be described thus: inhibitors of E-selectin induction by TNFa, primary screen, imaging, HUVEC, immunofluorescence, MLSMR starter and 10KST1 sets (AID 487).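 On inhibition: signal is fraction of cell area covered by stained E-selectin grains.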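 On nuclei count: 100% = median nuclei count of all wells on the same plate.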 The following applies: HUVEC TNFalpha-induced E-selectin immunofluorescence imaging, at 2 µM; inhibition: stronger effect = higher value; nuclei count: measured here: cell number, toxicity.
Assay [4] addresses Voltage-gated potassium channel subunit beta-2 (Rattus norvegicus) (UniProt P62483). The assay can be described thus: KvBeta enzyme negative modulators, primary screen, biochemical, NADPH fluorescence (AID 622;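 active means fluorescence slope higher than the sample average by over 3 SD, cut at about -0.22 in these data, passing the limit was not always enough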;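 further: slope of raw intensity against log time taken from 70 to 1610 s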). The following applies: recombinant KvBeta, 4-cyanobenzaldehyde reduction, at 10 µM, stronger effect = higher value.
For assay [5] the target is unchanged. In words: KvBeta positive modulators, primary screen, biochemical, NADPH fluorescence (AID 623;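 active means NADPH fluorescence slope more negative than the mean of all samples by about 3 SD, 99.7% confidence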;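 further: fluorescence intensity change per second fitted from 20 to 320 s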). The following applies: Recombinant KvBeta, NADPH fluorescence decrease slope, 10 min; at 10 µM; stronger effect = lower value.
Assay [6] addresses Muscarinic acetylcholine receptor M4 (Homo sapiens) (UniProt P08173). In words: compounds altering M4/GIRK thallium flux, either direction, primary screen, M4 allosteric agonist project, cell-based, HEK293 M4/GIRK, BTC-AM (AID 625;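 active means fluorescence slope after compound addition differing from the mean of all tested samples at 99.7% confidence, mostly higher but some lower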;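 further: thallium influx through GIRK channels coupled to M4 in HEK293 cells with BTC-AM dye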). The following applies: at 10 µM, actives lie on both sides. An outline of the steps:
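Material: M4/GIRK1/GIRK2 stable HEK293 cell line. Medium: pH 7.3 thallium assay buffer. Dosing: single compound concentration, 10 µM final. Schedule: 1 h dye loading, 2 min kinetic read. Measured by: kinetic fluorescence with BTC-AM dye. Read-out: post-addition slope, 15–24 s, of baseline-normalized fluorescence. Benchmarks: carbachol and DMSO controls.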

The nature of assay [7]: inhibitors of Sendai virus-induced IRF3 signaling, primary screen, TLR/RLR signaling modifier project, cell-based, Sendai virus stimulus, luciferase, 10K MLSCN set (AID 602276;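 active means inhibition at or above 50% at 10 µM; inactive means inhibition below 50%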;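 further: firefly luciferase from ISG56 promoter only with Renilla not read in this screen; 0% = Sendai virus plus DMSO and 100% = medium plus DMSO without virus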). The following applies: HEK293 RL24 IRF3 luciferase reporter, at 10 µM, stronger effect = higher value.
Assay [8] can be described thus: inhibitors of poly I:C-induced TLR3 signaling, primary screen, cell-based, poly I:C stimulus, luciferase, 10K MLSCN set (AID 602277;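 active means inhibition of the reporter signal at or above 50%; inactive means inhibition below 50%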). The following applies: HEK293-TLR3 RL24 IRF3 luciferase reporter, at 10 µM, stronger effect = higher value.

Voltage-gated potassium channel subunit beta-2 (Rattus norvegicus), sequence (P62483 whole entry, looked up): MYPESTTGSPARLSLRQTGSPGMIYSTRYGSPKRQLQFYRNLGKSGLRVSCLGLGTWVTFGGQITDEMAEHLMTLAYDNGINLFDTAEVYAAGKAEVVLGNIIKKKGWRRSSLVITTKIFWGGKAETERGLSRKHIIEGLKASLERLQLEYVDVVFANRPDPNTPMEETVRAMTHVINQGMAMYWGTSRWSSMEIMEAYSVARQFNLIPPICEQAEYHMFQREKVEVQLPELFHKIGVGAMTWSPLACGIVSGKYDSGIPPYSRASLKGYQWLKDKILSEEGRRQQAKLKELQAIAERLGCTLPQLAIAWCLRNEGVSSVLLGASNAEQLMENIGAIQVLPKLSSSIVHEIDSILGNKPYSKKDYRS
Muscarinic acetylcholine receptor M4 (Homo sapiens), sequence (P08173 whole entry, looked up): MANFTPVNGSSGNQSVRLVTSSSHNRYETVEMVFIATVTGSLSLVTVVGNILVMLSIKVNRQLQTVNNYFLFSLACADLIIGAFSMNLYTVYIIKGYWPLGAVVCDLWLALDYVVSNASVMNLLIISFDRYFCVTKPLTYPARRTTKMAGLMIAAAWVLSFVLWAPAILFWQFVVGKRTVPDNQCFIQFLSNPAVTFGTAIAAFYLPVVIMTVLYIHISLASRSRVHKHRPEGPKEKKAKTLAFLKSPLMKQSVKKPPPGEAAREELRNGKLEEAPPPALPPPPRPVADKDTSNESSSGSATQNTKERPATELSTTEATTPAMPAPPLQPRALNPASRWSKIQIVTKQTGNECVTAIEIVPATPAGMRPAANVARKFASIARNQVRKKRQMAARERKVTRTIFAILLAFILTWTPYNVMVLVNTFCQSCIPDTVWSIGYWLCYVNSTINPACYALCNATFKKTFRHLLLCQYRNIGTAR

What is called inhibition is the change of the read-out against control, counted positive when it falls. On to `COc1ccc(-c2noc(CCC(=O)Nc3nc4ccccc4s3)n2)cc1`, for which the cell count in assay [1] amounted to 540. In addition, the inhibition was -8.6% (inactive) in assay [1], -35% (inactive) in assay [3], -7.62% (inactive) in assay [7] and -8.39% (inactive) in assay [8]. Besides, the inhibition of aggregation in assay [2] is 21.7% (inactive). Further, the nuclei count in assay [2] worked out at 50.7%; in assay [3], 106%. The fluorescence slope in assay [4] is -0.586 (inactive); in assay [6] it was 0.0103 (inactive). In assay [5], the NADPH fluorescence slope is -3.6e-05 (inactive).
As to `CSc1ccccc1NC(=O)CN(Cc1ccccc1)S(C)(=O)=O`, the cell count in assay [1] turned out to be 768. Further, the inhibition was -15.1% (inactive) in assay [1], -78.6% (inactive) in assay [3], 21.8% (inactive) in assay [7] and 19.7% (inactive) in assay [8]. Moreover, the inhibition of aggregation in assay [2] was -4.2% (inactive). The nuclei count in assay [2] came out at 115%; in assay [3] it was 103%. The fluorescence slope was -0.564 (inactive) in assay [4] and 0.00609 (inactive) in assay [6]. Moreover, the NADPH fluorescence slope in assay [5] is -3.2e-05 (inactive).
In the case of `Cc1cc(C)cc(OCCCC(=O)O)c1`, in assay [1], the cell count was determined as 254. For the same compound, the inhibition was 9.4% (inactive) in assay [1], -45% (inactive) in assay [3], -0.0954% (inactive) in assay [7] and 17.4% (inactive) in assay [8]. The inhibition of aggregation in assay [2] was 12.3% (inactive). For the same compound, the nuclei count was determined as 118% in assay [2] and 94.2% in assay [3]. The fluorescence slope is -0.531 (inactive) in assay [4] and 0.00463 (inactive) in assay [6]. In assay [5], the NADPH fluorescence slope is -4.2e-05 (inactive).
Turning to `CC(C(=O)N1CCCCC1)n1sc2ccccc2c1=O` (stereo not drawn), the cell count in assay [1] came to 355. Further, the inhibition is -10.8% (inactive) in assay [1], -96.4% (inactive) in assay [3], -14.1% (inactive) in assay [7] and -35.6% (inactive) in assay [8]. The inhibition of aggregation in assay [2] is -13.5% (inactive). The figures for the nuclei count in assay [2] and in assay [3] were 111% and 109%, respectively. The figures for the fluorescence slope in assay [4] and in assay [6] were -0.479 (inactive) and 0.00498 (inactive), respectively. Moreover, the NADPH fluorescence slope in assay [5] was -0.000258 (inactive).
As to `O=C(Nc1ccccc1)c1cccnc1N1CCOCC1`, the cell count in assay [1] was determined as 590. Further, the inhibition was -11.1% (inactive) in assay [1], -36.4% (inactive) in assay [3], 4.9% (inactive) in assay [7] and 19.1% (inactive) in assay [8]. In addition, the inhibition of aggregation in assay [2] was -5.4% (inactive). For the same compound, the nuclei count in assay [2] was found to be 110%; in assay [3], 84.1%. Also, the fluorescence slope was -0.449 (inactive) in assay [4] and 0.00425 (inactive) in assay [6]. Besides, the NADPH fluorescence slope in assay [5] was -0.000339 (inactive).
Regarding `COc1ccccc1NC1=C(C)C(=O)CC1`, in assay [1], the cell count came out at 537. The inhibition was 10.5% (inactive) in assay [1], -5.6% (inactive) in assay [3], 19.4% (inactive) in assay [7] and 34% (inactive) in assay [8]. The inhibition of aggregation in assay [2] is 7.8% (inactive). In addition, the nuclei count in assay [2] was 88.4%; in assay [3], 102%. For the same compound, the fluorescence slope was -0.246 (inactive) in assay [4] and 0.00566 (inactive) in assay [6]. For the same compound, the NADPH fluorescence slope in assay [5] is -3e-05 (inactive).
As for `O=C(c1cc(-c2ccco2)nn1-c1cccc(Cl)c1)N1CCCCC1`, in assay [1], the cell count turned out to be 502. For the same compound, the inhibition in assay [1] was -4.7% (inactive); in assay [3] it was 1.9% (inactive); in assay [7] it was 22.9% (inactive); in assay [8], 36.1% (inactive). Also, the inhibition of aggregation in assay [2] was -5.1% (inactive). The figures for the nuclei count in assay [2] and in assay [3] were 91% and 100%, respectively. The fluorescence slope was -0.588 (inactive) in assay [4] and 0.0049 (inactive) in assay [6]. In assay [5], the NADPH fluorescence slope is -1.4e-05 (inactive).
As for `O=C(NCCc1ccccc1)c1cc(-c2ccco2)on1`, the cell count in assay [1] stood at 384. Also, the inhibition in assay [1] was -8.7% (inactive); in assay [3], -29.5% (inactive); in assay [7], -44.9% (inactive); in assay [8], -169% (inactive). Further, the inhibition of aggregation in assay [2] is 7.8% (inactive). Further, the nuclei count in assay [2] turned out to be 102%; in assay [3], 96.5%. The results for the fluorescence slope in assay [4] and in assay [6] were -0.473 (inactive) and 0.00445 (inactive), respectively. Also, in assay [5], the NADPH fluorescence slope is -5.1e-05 (inactive).
